From PubChem
An excerpt weighted towards active compounds, which were near 2% of everything screened.
HSP90 inh: HSP90 inhibitors, primary screen, cell lysate, luminescence | Heat shock protein HSP 90 (rabbit reticulocyte lysate; luciferase refolding) | Rabbit reticulocyte lysate, luciferase refolding luminescence, 3 h | inhibition, % at 5.6 µM | 0.91% of 290,000 active | AID 1789, 2009;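 active = inhibition above the screen-wide mean plus 3 SD, computed separately per campaign, cut at about 16% in these data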;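 also: 0% = DMSO wells and 100% = 60 µM geldanamycin wells; inhibitors lower the luminescence because luciferase stays unfolded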
PPC-1+TRAIL kill: compounds killing PPC-1 cancer cells with TRAIL present, primary screen, TRAIL potentiator project, ATPLite luminescence, uHTS; 0.41% of 220,000 active; cell killing (% activity), % at 4 µM or 5 µM; PPC-1 cells + TRAIL, ATPLite viability luminescence;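 active = cell killing above 50% in the first pass at 4 µM, then a duplicate retest at 5 µM averaging 50% or more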;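 also: plate controls were cells with TRAIL plus DMSO for no effect and medium-only wells lacking cells for full effect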
TRAIL sens C8: viability loss with TRAIL in NB7+C8 cells, primary screen, TRAIL sensitizer project, cell-based, ATPlite luminescence; inhibition (viability loss, TRAIL sensitization), % at 10 µM; 1% of 360,000 active;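 active = compounds causing at least 50% loss of cell viability in the single-dose screen, relative to plate controls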
FLuc inh counter: firefly luciferase enzyme inhibitors, primary screen, artefact control for luciferase-based inhibitor screens, biochemical, luminescence, ATPLite | Luciferin 4-monooxygenase (Photinus pyralis), P08659 | 10 min | inhibition, % at 10 µM | 1.5% of 200,000 active | AID 1006, 2008;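 active = inhibition above about 50% when tested at 10 µM, limit read from the data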
Target sequence (P08659 whole entry, looked up): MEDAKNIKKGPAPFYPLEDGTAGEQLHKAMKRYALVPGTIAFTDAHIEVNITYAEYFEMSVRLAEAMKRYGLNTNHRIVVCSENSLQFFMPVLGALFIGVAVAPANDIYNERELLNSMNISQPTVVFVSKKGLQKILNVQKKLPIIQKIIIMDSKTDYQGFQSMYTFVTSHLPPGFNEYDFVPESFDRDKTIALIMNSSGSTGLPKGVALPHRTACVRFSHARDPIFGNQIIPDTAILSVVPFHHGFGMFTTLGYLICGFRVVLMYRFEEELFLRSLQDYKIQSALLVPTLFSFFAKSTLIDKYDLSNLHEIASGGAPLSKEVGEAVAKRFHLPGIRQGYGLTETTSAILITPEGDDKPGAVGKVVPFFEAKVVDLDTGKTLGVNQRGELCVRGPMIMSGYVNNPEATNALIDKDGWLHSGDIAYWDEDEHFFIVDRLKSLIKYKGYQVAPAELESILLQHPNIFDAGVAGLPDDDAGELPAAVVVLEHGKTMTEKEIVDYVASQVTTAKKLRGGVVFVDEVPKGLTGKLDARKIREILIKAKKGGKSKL
FLuc act counter: FLuc activators, initial screening, artefact control for FLuc-dependent activation tests, biochemical, ATPlite luminescence; ATPlite luciferase biochemical, 10 min; 0 = ATP-free wells, 1 = DMSO control; activation factor at 10 µM; Luciferin 4-monooxygenase (Photinus pyralis), P08659; 200,000 tested, under 10 active;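 active = luciferase activation factor, scaled between plate controls, of at least 2 with compound at 10 µM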
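assay system = Luciferase/luciferin detection reagent, cell-free biochemical luciferase assay | also added = ATP substrate | times = 10 min post-reagent at room temperature | measured by = luminescence from luciferase reaction | measure = luciferase activation, seen as luminescence increase over controls | benchmarks = low control with PBS replacing ATP, high control enzyme plus ATP without compound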
PPC-1 tox: cytotoxicity in PPC-1 cells, confirmation, cytotoxicity control for TRAIL apoptosis potentiator project, cell-based, ATP content luminescence; shares compounds with PPC-1+TRAIL kill; PPC-1 viability, ATPlite luminescence, overnight; cytotoxicity, % at 5 µM; 50% of 1,200 active; AID 1447, 2008;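 active = reconfirmed compounds whose average cytotoxicity reaches 50% or more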;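 also: 0% = DMSO-treated cells and 100% = wells holding medium but no cells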
* marks the source's active call; other numbers are inactive results.

O=C(c1cccc(Cl)c1)N1CCN(CCCc2ccccc2)CC1 was read as HSP90 inh -3 and TRAIL sens C8 5.
CCOc1cc(C(=O)Nc2ccccc2F)cc(Br)c1OCC was read as HSP90 inh 1, PPC-1+TRAIL kill 24, TRAIL sens C8 4, FLuc inh counter -3 and FLuc act counter 1.
COc1cccc2c1OCC(C(=O)OCc1cccnc1)=C2 was read as HSP90 inh 3, PPC-1+TRAIL kill 9, TRAIL sens C8 8, FLuc inh counter -3 and FLuc act counter 1.
`O=C(O)/C=C/c1ccc([N+](=O)[O-])o1` gave HSP90 inh -1, PPC-1+TRAIL kill 9, TRAIL sens C8 -4, FLuc inh counter -5 and FLuc act counter 1.1.
For O=C(O)c1c2c(nc3ccccc13)/C(=C/c1ccc(O)cc1)CC2 the results were HSP90 inh 13, PPC-1+TRAIL kill 48, TRAIL sens C8 58*, FLuc inh counter 96*, FLuc act counter 0 and PPC-1 tox 49.
Cc1ccc(Nc2nc(/N=C/NO)n[nH]2)cc1C was read as HSP90 inh 0, PPC-1+TRAIL kill 22, TRAIL sens C8 -4, FLuc inh counter -1 and FLuc act counter 1.
`CC(C)(C)C1CCC(=NNC(=O)C(=O)NCc2ccco2)CC1` (centres undefined) gave HSP90 inh 3, PPC-1+TRAIL kill 23, TRAIL sens C8 4, FLuc inh counter -7 and FLuc act counter 1.1.
Cc1noc(C)c1C(=O)Nc1cccnc1 was read as HSP90 inh 4, PPC-1+TRAIL kill 7, TRAIL sens C8 -10, FLuc inh counter -6 and FLuc act counter 1.1.
For CCCCn1cc(S(=O)(=O)c2ccccc2)c(=O)c2cc(C)ccc21 the results were HSP90 inh -1 and TRAIL sens C8 -1.
CC1CCCC(C)N1C(=O)COC(=O)CNS(=O)(=O)c1ccc2ccccc2c1 (centres undefined) was read as TRAIL sens C8 -14.
Screening CN(CCOc1ccccc1)C(=O)c1ccc2c(c1)OCO2 returned TRAIL sens C8 -4.
For O=C(Nc1ccc2ccccc2c1)c1cccc(F)c1 the results were HSP90 inh -1, PPC-1+TRAIL kill 10 and TRAIL sens C8 16.
O=c1oc(/C=C/c2ccccc2)nc2sc3c(c12)CCC3 was read as HSP90 inh -2, PPC-1+TRAIL kill 8, TRAIL sens C8 8, FLuc inh counter 42, FLuc act counter 0.6 and PPC-1 tox -1.
For COc1cccc(NC(=O)Nc2ccc3c(c2)nc(C)n3C)c1 the results were HSP90 inh 8, PPC-1+TRAIL kill 75*, TRAIL sens C8 82*, FLuc inh counter 92*, FLuc act counter 0.1 and PPC-1 tox 72*.
`C/C(=N\Nc1ccc(Cl)c(C(=O)O)c1)c1ccc2c(c1)OCO2` gave HSP90 inh 9, PPC-1+TRAIL kill 15, TRAIL sens C8 -2, FLuc inh counter 4 and FLuc act counter 1.
Screening O=C(NCCNCCO)c1c(O)c2cccc3c2n(c1=O)CCC3 returned HSP90 inh 5, PPC-1+TRAIL kill 12, TRAIL sens C8 11, FLuc inh counter -1, FLuc act counter 1 and PPC-1 tox 10.
Screening O=C(Nc1nncs1)C1COc2ccccc2O1 (centres undefined) returned HSP90 inh 3, PPC-1+TRAIL kill 12, TRAIL sens C8 2, FLuc inh counter -1 and FLuc act counter 1.
For NS(=O)(=O)c1cccc(NC(=O)c2cc3ccccc3o2)c1 the results were HSP90 inh 0, PPC-1+TRAIL kill 35, TRAIL sens C8 63*, FLuc inh counter 84*, FLuc act counter 0.2 and PPC-1 tox 36.
Screening Cc1nn(-c2ccccc2)c(Cl)c1/C=N/NC(=O)c1ccccc1NS(=O)(=O)c1cccs1 returned HSP90 inh -5, PPC-1+TRAIL kill -3, TRAIL sens C8 8, FLuc inh counter 8 and FLuc act counter 0.9.
For NC(=O)c1ccccc1N/C=C/C(=O)c1ccc(F)cc1 the results were HSP90 inh 0, PPC-1+TRAIL kill 63*, TRAIL sens C8 71*, FLuc inh counter 90*, FLuc act counter 0.1 and PPC-1 tox 58*.
Screening CCCCN(CC)C(=O)c1oc2ccc(S(=O)(=O)N3CCCC3)cc2c1C returned HSP90 inh -2 and TRAIL sens C8 -27.
Screening CCCc1c(Cc2cccc(F)c2)ncn1Cc1cccc(-c2ccccc2)c1 returned TRAIL sens C8 -5.
Screening O=c1cc2c(nn1Cc1ccc(F)cc1)-c1ccccc1CC2 returned HSP90 inh -1, PPC-1+TRAIL kill 15, TRAIL sens C8 -4, FLuc inh counter -11 and FLuc act counter 1.1.
For O=C1CC(N2CCN(c3ccc(F)cc3)CC2)C(=O)N1Cc1ccc(N2CCCC2=O)cc1 (centres undefined) the results were HSP90 inh -2, PPC-1+TRAIL kill 14, TRAIL sens C8 -1, FLuc inh counter -5, FLuc act counter 1.1 and PPC-1 tox 20.
Screening N/C(=N\OC(=O)c1ccc(Cl)cc1Cl)c1ccccn1 returned HSP90 inh 91*, PPC-1+TRAIL kill 90*, TRAIL sens C8 90*, FLuc inh counter 95*, FLuc act counter 0 and PPC-1 tox 89*.
Screening Cc1cc(C)c(S(=O)(=O)N2CCCOC2CNC(=O)C(=O)NCc2ccco2)c(C)c1 (centres undefined) returned HSP90 inh -2, PPC-1+TRAIL kill 22, TRAIL sens C8 -13, FLuc inh counter -3 and FLuc act counter 1.
CCOC(=O)c1nn(-c2ccc3c(c2)CCN3C(C)=O)cc1O was read as HSP90 inh 13, PPC-1+TRAIL kill 41, TRAIL sens C8 62*, FLuc inh counter 61*, FLuc act counter 0.4 and PPC-1 tox 46.
`COc1cccc(NC(=O)CN(C)C(=O)c2ccc(-c3ccccc3Cl)o2)c1` gave HSP90 inh 3 and TRAIL sens C8 -9.
Screening COc1ccc(NC(=O)C/C(C)=N/NC(=O)c2ccccn2)c(OC)c1 returned HSP90 inh 8 and TRAIL sens C8 -2.
Screening CCOc1ccc(NC(=O)c2ccc(N)cc2)cc1 returned HSP90 inh -7, PPC-1+TRAIL kill 21, TRAIL sens C8 46, FLuc inh counter 71*, FLuc act counter 0.3 and PPC-1 tox 22.
